Measurements published in article PMC9444296 (Investigative Radiology, 2022).

What was measured:
OPRD1 = OPRD1 (Homo sapiens, UniProt P41143); test: SAFETYscan E/IC50 assay, OPRD1; assay type: biochemical; details: concentration range 0.005 to 100 μM
Summary of the method: (§1)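 Contract-laboratory in vitro panel of 78 targets, run in agonist and/or antagonist modes under provider SOPs over 0.005 to 100 μM. Panel formats included enzyme fragment complementation, FLIPR-based cellular assays, kinase binding and enzymatic assays.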

CAV1.2 = CAV1.2 (Homo sapiens, UniProt Q13936); test: SAFETYscan E/IC50 assay, CAV1.2; assay type: biochemical; details: concentration range 0.005 to 100 μM
Summary of the method: as §1

[1] = Plasma protein binding, rat plasma; assay type: in vitro ADME; details: 37°C, 3 min, 10 kDa ultrafiltration, Gd by ICP-OES, n = 4
Summary of the method: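 Test compound at 50, 80 or 110 μM was incubated with human, dog or rat plasma (alongside HSA 40 mg/mL and PBS) at 37°C for 3 min. Mixtures were kept overnight and centrifuged to remove insolubles. Gd was measured by ICP-OES, and the binding ratio was taken as bound over total concentration.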

MDR1 = MDR1 (Homo sapiens, UniProt P08183); test: MDR1 inhibition, membrane vesicles; assay type: in vitro ADME; details: 1, 5, 10, 50, and 100 μM
[2] = test system: cardiovascular and respiratory system functions; test: Cardiovascular and respiratory safety pharmacology in conscious beagle dogs; assay type: in vivo, dog; details: single IV 0.07, 0.21, or 0.70 mmol/kg
Summary of the method: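 GLP study in 9 conscious beagle dogs (4 M, 5 F) given a single IV dose of saline or 0.07, 0.21 or 0.70 mmol/kg, at 3.5 mL/kg. Recorded within 1 h predose and at 0.5, 1, 2, 4 and 24 h: ECG (HR, PR, QRS, QT/QTcF, QRS voltage, STe, rhythm, waveform), systolic/diastolic/mean blood pressure, respiratory frequency and tidal volume.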

r1 and r2 relaxivity = assay type: physicochemical
Summary of the method: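 For the 1.4 T conditions, test compound was prepared at 0.125, 0.25, 0.5, 1 and 2 mM in HSA (40 mg/mL), water or PBS. T1 and T2 were measured on a benchtop relaxometer at 37°C.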

[3] = Metabolic stability in human hepatocytes; assay type: in vitro ADME; details: 2 hours of incubation, LC-MS/MS
[4] = Metabolic stability in SD rat hepatocytes; assay type: in vitro ADME; details: 2 hours of incubation, LC-MS/MS
CYP3A4 = CYP3A4 (Homo sapiens, UniProt P08684); details: 0.01, 0.1, 1, 10, and 100 μM, pooled human liver microsomes 0.5 mg/mL
CYP2B6 = details: human primary hepatocytes, 1, 10, and 100 μM
[5] = Gd remaining in rat tissues after toxicity study; assay type: in vivo; details: for Measured Concentration of Gd, Mean: day 29, ICP-MS
Summary of the method: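 Femur, abdominal skin, liver, brain, quadriceps, lung, heart, kidney, spleen, colon and jejunum were collected, and residual Gd was measured by ICP-MS.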

HRH1 = HRH1 (Homo sapiens, UniProt P35367); test: SAFETYscan E/IC50 assay, HRH1; assay type: biochemical; details: concentration range 0.005 to 100 μM
Summary of the method: as §1

CNR2 = CNR2 (Homo sapiens, UniProt P34972); test: SAFETYscan E/IC50 assay, CNR2; assay type: biochemical; details: concentration range 0.005 to 100 μM
Summary of the method: as §1

[6] = rats, single dose 1.39 mmol/kg, day 15, ICP-MS

CNR2, sequence (P34972 whole entry): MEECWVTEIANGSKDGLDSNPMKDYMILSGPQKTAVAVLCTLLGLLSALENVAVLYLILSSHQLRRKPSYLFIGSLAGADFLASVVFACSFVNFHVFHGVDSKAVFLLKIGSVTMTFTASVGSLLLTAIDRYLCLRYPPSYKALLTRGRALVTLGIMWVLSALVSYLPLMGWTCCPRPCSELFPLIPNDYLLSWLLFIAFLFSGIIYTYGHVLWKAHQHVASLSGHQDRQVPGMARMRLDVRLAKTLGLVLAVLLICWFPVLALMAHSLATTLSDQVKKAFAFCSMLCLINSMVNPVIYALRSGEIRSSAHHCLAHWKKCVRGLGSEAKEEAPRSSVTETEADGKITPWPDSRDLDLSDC
CYP3A4, sequence (P08684 whole entry): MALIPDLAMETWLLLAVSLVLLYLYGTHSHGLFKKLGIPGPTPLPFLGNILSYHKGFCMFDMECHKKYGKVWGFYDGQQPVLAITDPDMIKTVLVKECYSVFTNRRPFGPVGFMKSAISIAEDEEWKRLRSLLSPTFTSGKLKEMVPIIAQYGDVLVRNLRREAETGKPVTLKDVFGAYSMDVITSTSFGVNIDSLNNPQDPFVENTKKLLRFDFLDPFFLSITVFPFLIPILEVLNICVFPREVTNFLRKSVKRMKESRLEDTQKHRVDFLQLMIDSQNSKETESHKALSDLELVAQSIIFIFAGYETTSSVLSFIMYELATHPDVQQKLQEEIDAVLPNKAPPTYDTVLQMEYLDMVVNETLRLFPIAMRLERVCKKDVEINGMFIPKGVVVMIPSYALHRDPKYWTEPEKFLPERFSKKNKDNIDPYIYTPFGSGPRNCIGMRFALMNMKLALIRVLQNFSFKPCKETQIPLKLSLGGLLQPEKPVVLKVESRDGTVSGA
HRH1, sequence (P35367 whole entry): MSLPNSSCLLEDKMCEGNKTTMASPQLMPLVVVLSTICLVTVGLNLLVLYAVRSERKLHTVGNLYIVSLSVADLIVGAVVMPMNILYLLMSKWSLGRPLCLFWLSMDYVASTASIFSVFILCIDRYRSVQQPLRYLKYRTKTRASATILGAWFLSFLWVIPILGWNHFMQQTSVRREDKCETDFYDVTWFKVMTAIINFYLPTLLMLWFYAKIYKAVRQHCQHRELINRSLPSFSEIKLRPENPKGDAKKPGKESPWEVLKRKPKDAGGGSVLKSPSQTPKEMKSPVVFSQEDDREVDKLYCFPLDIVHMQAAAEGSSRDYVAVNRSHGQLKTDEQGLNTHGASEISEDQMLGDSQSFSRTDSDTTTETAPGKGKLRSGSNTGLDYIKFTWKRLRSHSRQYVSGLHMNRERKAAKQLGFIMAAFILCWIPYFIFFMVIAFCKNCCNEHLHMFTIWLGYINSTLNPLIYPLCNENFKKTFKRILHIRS
MDR1, sequence (P08183 whole entry): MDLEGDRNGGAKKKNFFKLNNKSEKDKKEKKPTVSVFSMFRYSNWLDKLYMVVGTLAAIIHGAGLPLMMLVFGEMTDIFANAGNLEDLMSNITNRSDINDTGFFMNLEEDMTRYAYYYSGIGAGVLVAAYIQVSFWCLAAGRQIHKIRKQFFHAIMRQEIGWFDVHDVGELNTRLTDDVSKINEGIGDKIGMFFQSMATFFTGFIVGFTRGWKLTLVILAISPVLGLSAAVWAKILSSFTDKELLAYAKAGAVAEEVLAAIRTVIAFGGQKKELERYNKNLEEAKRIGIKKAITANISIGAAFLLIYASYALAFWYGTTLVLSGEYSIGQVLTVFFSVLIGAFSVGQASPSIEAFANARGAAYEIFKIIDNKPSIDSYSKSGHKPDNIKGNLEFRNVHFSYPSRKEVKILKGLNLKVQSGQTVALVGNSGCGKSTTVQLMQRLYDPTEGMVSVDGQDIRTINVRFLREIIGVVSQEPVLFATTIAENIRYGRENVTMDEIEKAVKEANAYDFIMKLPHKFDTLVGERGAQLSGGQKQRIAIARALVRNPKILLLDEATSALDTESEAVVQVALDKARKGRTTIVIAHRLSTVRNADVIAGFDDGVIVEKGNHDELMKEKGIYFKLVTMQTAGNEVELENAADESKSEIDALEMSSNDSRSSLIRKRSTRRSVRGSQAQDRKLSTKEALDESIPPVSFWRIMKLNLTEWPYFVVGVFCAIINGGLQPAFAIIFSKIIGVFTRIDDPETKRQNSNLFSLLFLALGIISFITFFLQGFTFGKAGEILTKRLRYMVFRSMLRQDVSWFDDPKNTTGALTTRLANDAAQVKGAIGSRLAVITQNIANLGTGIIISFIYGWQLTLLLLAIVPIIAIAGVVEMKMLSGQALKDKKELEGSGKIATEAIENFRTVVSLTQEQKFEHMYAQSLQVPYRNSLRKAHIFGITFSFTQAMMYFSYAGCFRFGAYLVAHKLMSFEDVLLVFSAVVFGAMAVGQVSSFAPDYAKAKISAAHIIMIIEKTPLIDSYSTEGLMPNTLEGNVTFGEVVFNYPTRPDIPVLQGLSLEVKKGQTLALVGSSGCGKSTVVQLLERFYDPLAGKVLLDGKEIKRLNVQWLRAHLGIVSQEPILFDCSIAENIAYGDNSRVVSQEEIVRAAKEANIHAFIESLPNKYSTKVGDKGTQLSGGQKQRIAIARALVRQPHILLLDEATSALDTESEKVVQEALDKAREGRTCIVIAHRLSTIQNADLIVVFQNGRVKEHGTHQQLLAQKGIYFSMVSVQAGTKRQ
OPRD1, sequence (P41143 whole entry, the tested form may be a part): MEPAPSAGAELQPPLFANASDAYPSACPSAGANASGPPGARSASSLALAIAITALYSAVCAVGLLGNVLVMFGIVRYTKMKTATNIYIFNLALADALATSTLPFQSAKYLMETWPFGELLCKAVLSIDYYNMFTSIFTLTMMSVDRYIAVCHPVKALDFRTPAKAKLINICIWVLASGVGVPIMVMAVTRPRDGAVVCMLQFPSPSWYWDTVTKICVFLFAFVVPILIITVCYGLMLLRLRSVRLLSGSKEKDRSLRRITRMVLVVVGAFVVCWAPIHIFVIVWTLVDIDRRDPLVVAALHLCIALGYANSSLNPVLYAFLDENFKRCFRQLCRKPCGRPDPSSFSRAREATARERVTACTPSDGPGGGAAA

## ZD2-N3-Gd(HP-DO3A) [MT218]
OPRD1
  inhibition rate: 11.08%
CAV1.2
  inhibition rate: 15.58%
[1]; 50 μM
  binding ratio to plasma proteins: 28.44%
[1]; 80 μM
  binding ratio to plasma proteins: 27.12%
[1]; 110 μM
  binding ratio to plasma proteins: 25.68%
MDR1
  inhibition of MDR1 transporter activity: no inhibition potential
[2]
  effect on ECG, blood pressure and respiratory function parameters: no MT218-related effect
CYP1A2; 100 μM, human hepatocytes, 1 of the 3 lots of cells
  mRNA expression level of CYP1A2 vs vehicle controls: 2.10 fold
CYP1A2; human primary hepatocytes, 1, 10, and 100 μM
  induction on enzyme activity of CYP1A2: no induction
r1 and r2 relaxivity; 1.4 T, HSA aqueous solution (40 mg/mL), 37°C
  r1 Relaxivity: 6.54 mM⁻¹ s⁻¹
r1 and r2 relaxivity; 1.4 T, PBS, 37°C
  r1 Relaxivity: 6.58 mM⁻¹ s⁻¹
r1 and r2 relaxivity; 3.0 T, H2O, MRS 3000 scanner
  r1 Relaxivity: 6.25 (H2O) mM^−1 s^−1
r1 and r2 relaxivity; 3.0 T, PBS
  r1 Relaxivity: 6.16 mM⁻¹ s⁻¹
[3]
  remaining MT218: 61.1%
[4]
  remaining MT218: 67.5%
CYP3A4
  inhibition of CYP3A4 activity: did not inhibit
CYP2B6
  induction of mRNA expression of CYP2B6: did not induce
  induction on enzyme activity of CYP2B6: no induction
[5]; Female rat, Bone, 0.15 mmol/kg/d daily IV 2 weeks
  Measured Concentration of Gd, Mean: 0.19 μg/g Tissue
[5]; Female rat, Bone, 0.46 mmol/kg/d daily IV 2 weeks
  Measured Concentration of Gd, Mean: 1.13 μg/g Tissue
[5]; Female rat, Bone, 1.39 mmol/kg/d daily IV 2 weeks
  Measured Concentration of Gd, Mean: 4.90 μg/g Tissue
[5]; Female rat, Brain, 0.15 mmol/kg/d daily IV 2 weeks
  Measured Concentration of Gd, Mean: BQL
[5]; Female rat, Brain, 0.46 mmol/kg/d daily IV 2 weeks
  Measured Concentration of Gd, Mean: 0.03 μg/g Tissue
[5]; Female rat, Brain, 1.39 mmol/kg/d daily IV 2 weeks
  Measured Concentration of Gd, Mean: 0.40 μg/g Tissue
[5]; Female rat, Colon, 0.15 mmol/kg/d daily IV 2 weeks
  Measured Concentration of Gd, Mean: 0.15 μg/g Tissue
[5]; Female rat, Colon, 0.46 mmol/kg/d daily IV 2 weeks
  Measured Concentration of Gd, Mean: 1.02 μg/g Tissue
[5]; Female rat, Colon, 1.39 mmol/kg/d daily IV 2 weeks
  Measured Concentration of Gd, Mean: 3.44 μg/g Tissue
[5]; Female rat, Heart, 0.15 mmol/kg/d daily IV 2 weeks
  Measured Concentration of Gd, Mean: BQL
[5]; Female rat, Heart, 0.46 mmol/kg/d daily IV 2 weeks
  Measured Concentration of Gd, Mean: 3.17 μg/g Tissue
[5]; Female rat, Heart, 1.39 mmol/kg/d daily IV 2 weeks
  Measured Concentration of Gd, Mean: 1.85 μg/g Tissue
[5]; Female rat, Jejunum, 0.15 mmol/kg/d daily IV 2 weeks
  Measured Concentration of Gd, Mean: 0.23 μg/g Tissue
[5]; Female rat, Jejunum, 0.46 mmol/kg/d daily IV 2 weeks
  Measured Concentration of Gd, Mean: 0.73 μg/g Tissue
[5]; Female rat, Jejunum, 1.39 mmol/kg/d daily IV 2 weeks
  Measured Concentration of Gd, Mean: 3.26 μg/g Tissue
[5]; Female rat, Kidney, 0.15 mmol/kg/d daily IV 2 weeks
  Measured Concentration of Gd, Mean: 26.46 μg/g Tissue
[5]; Female rat, Kidney, 0.46 mmol/kg/d daily IV 2 weeks
  Measured Concentration of Gd, Mean: 100.81 μg/g Tissue
[5]; Female rat, Kidney, 1.39 mmol/kg/d daily IV 2 weeks
  Measured Concentration of Gd, Mean: 346.00 μg/g Tissue
[5]; Female rat, Liver, 0.15 mmol/kg/d daily IV 2 weeks
  Measured Concentration of Gd, Mean: 0.31 μg/g Tissue
[5]; Female rat, Liver, 0.46 mmol/kg/d daily IV 2 weeks
  Measured Concentration of Gd, Mean: 1.03 μg/g Tissue
[5]; Female rat, Liver, 1.39 mmol/kg/d daily IV 2 weeks
  Measured Concentration of Gd, Mean: 4.11 μg/g Tissue
[5]; Female rat, Lung, 0.15 mmol/kg/d daily IV 2 weeks
  Measured Concentration of Gd, Mean: 0.20 μg/g Tissue
[5]; Female rat, Lung, 0.46 mmol/kg/d daily IV 2 weeks
  Measured Concentration of Gd, Mean: 1.27 μg/g Tissue
[5]; Female rat, Lung, 1.39 mmol/kg/d daily IV 2 weeks
  Measured Concentration of Gd, Mean: 3.86 μg/g Tissue
[5]; Female rat, Muscle, 0.15 mmol/kg/d daily IV 2 weeks
  Measured Concentration of Gd, Mean: 0.03 μg/g Tissue
[5]; Female rat, Muscle, 0.46 mmol/kg/d daily IV 2 weeks
  Measured Concentration of Gd, Mean: 0.21 μg/g Tissue
[5]; Female rat, Muscle, 1.39 mmol/kg/d daily IV 2 weeks
  Measured Concentration of Gd, Mean: 1.27 μg/g Tissue
[5]; Female rat, Skin, 0.15 mmol/kg/d daily IV 2 weeks
  Measured Concentration of Gd, Mean: 0.14 μg/g Tissue
[5]; Female rat, Skin, 0.46 mmol/kg/d daily IV 2 weeks
  Measured Concentration of Gd, Mean: 1.26 μg/g Tissue
[5]; Female rat, Skin, 1.39 mmol/kg/d daily IV 2 weeks
  Measured Concentration of Gd, Mean: 4.56 μg/g Tissue
[5]; Female rat, Spleen, 0.15 mmol/kg/d daily IV 2 weeks
  Measured Concentration of Gd, Mean: 0.32 μg/g Tissue
[5]; Female rat, Spleen, 0.46 mmol/kg/d daily IV 2 weeks
  Measured Concentration of Gd, Mean: 1.41 μg/g Tissue
[5]; Female rat, Spleen, 1.39 mmol/kg/d daily IV 2 weeks
  Measured Concentration of Gd, Mean: 4.69 μg/g Tissue
[5]; Male rat, Bone, 0.15 mmol/kg/d daily IV 2 weeks
  Measured Concentration of Gd, Mean: 0.28 μg/g Tissue
[5]; Male rat, Bone, 0.46 mmol/kg/d daily IV 2 weeks
  Measured Concentration of Gd, Mean: 0.70 μg/g Tissue
[5]; Male rat, Bone, 1.39 mmol/kg/d daily IV 2 weeks
  Measured Concentration of Gd, Mean: 5.85 μg/g Tissue
[5]; Male rat, Brain, 0.15 mmol/kg/d daily IV 2 weeks
  Measured Concentration of Gd, Mean: BQL
[5]; Male rat, Brain, 0.46 mmol/kg/d daily IV 2 weeks
  Measured Concentration of Gd, Mean: 0.07 μg/g Tissue
[5]; Male rat, Colon, 0.15 mmol/kg/d daily IV 2 weeks
  Measured Concentration of Gd, Mean: 0.18 μg/g Tissue
[5]; Male rat, Colon, 0.46 mmol/kg/d daily IV 2 weeks
  Measured Concentration of Gd, Mean: 0.79 μg/g Tissue
[5]; Male rat, Colon, 1.39 mmol/kg/d daily IV 2 weeks
  Measured Concentration of Gd, Mean: 3.92 μg/g Tissue
[5]; Male rat, Heart, 0.15 mmol/kg/d daily IV 2 weeks
  Measured Concentration of Gd, Mean: 0.14 μg/g Tissue
[5]; Male rat, Heart, 0.46 mmol/kg/d daily IV 2 weeks
  Measured Concentration of Gd, Mean: 1.72 μg/g Tissue
[5]; Male rat, Heart, 1.39 mmol/kg/d daily IV 2 weeks
  Measured Concentration of Gd, Mean: 2.56 μg/g Tissue
[5]; Male rat, Jejunum, 0.15 mmol/kg/d daily IV 2 weeks
  Measured Concentration of Gd, Mean: 0.17 μg/g Tissue
[5]; Male rat, Jejunum, 0.46 mmol/kg/d daily IV 2 weeks
  Measured Concentration of Gd, Mean: 0.73 μg/g Tissue
[5]; Male rat, Jejunum, 1.39 mmol/kg/d daily IV 2 weeks
  Measured Concentration of Gd, Mean: 3.72 μg/g Tissue
[5]; Male rat, Kidney, 0.15 mmol/kg/d daily IV 2 weeks
  Measured Concentration of Gd, Mean: 15.15 μg/g Tissue
[5]; Male rat, Kidney, 0.46 mmol/kg/d daily IV 2 weeks
  Measured Concentration of Gd, Mean: 70.70 μg/g Tissue
[5]; Male rat, Kidney, 1.39 mmol/kg/d daily IV 2 weeks
  Measured Concentration of Gd, Mean: 519.85 μg/g Tissue
[5]; Male rat, Liver, 0.15 mmol/kg/d daily IV 2 weeks
  Measured Concentration of Gd, Mean: 0.22 μg/g Tissue
[5]; Male rat, Liver, 0.46 mmol/kg/d daily IV 2 weeks
  Measured Concentration of Gd, Mean: 1.96 μg/g Tissue
[5]; Male rat, Liver, 1.39 mmol/kg/d daily IV 2 weeks
  Measured Concentration of Gd, Mean: 4.85 μg/g Tissue
[5]; Male rat, Lung, 0.15 mmol/kg/d daily IV 2 weeks
  Measured Concentration of Gd, Mean: BQL
[5]; Male rat, Lung, 0.46 mmol/kg/d daily IV 2 weeks
  Measured Concentration of Gd, Mean: 1.33 μg/g Tissue
[5]; Male rat, Lung, 1.39 mmol/kg/d daily IV 2 weeks
  Measured Concentration of Gd, Mean: 4.83 μg/g Tissue
[5]; Male rat, Muscle, 0.15 mmol/kg/d daily IV 2 weeks
  Measured Concentration of Gd, Mean: BQL
[5]; Male rat, Muscle, 0.46 mmol/kg/d daily IV 2 weeks
  Measured Concentration of Gd, Mean: 0.22 μg/g Tissue
[5]; Male rat, Muscle, 1.39 mmol/kg/d daily IV 2 weeks
  Measured Concentration of Gd, Mean: 1.15 μg/g Tissue
[5]; Male rat, Skin, 0.15 mmol/kg/d daily IV 2 weeks
  Measured Concentration of Gd, Mean: 0.13 μg/g Tissue
[5]; Male rat, Skin, 0.46 mmol/kg/d daily IV 2 weeks
  Measured Concentration of Gd, Mean: 0.95 μg/g Tissue
[5]; Male rat, Skin, 1.39 mmol/kg/d daily IV 2 weeks
  Measured Concentration of Gd, Mean: 2.31 μg/g Tissue
[5]; Male rat, Spleen, 0.15 mmol/kg/d daily IV 2 weeks
  Measured Concentration of Gd, Mean: 0.37 μg/g Tissue
[5]; Male rat, Spleen, 0.46 mmol/kg/d daily IV 2 weeks
  Measured Concentration of Gd, Mean: 1.12 μg/g Tissue
[5]; Male rat, Spleen, 1.39 mmol/kg/d daily IV 2 weeks
  Measured Concentration of Gd, Mean: 6.04 μg/g Tissue
[5]; [6]
  Gd concentration in other tissues relative to the kidney concentration: < 1/20
  Gd in the brain and muscles: not detected
HRH1
  inhibition rate: 17.77%
CNR2
  inhibition rate: 12.4%
